Drawing on ChEMBL document CHEMBL2203117, “Synthesis and biological activities of N-(3-carboxylpropyl)-5-amino-2-hydroxy-3-tridecyl-1,4-benzoquinone and analogues” (2012), this text covers Activity for four compounds.

Assay [1] can be described thus: Antioxidant activity in human GM15850 cells assessed as inhibition of glutathione depletion-induced lipid peroxidation at 5 uM after 16 hrs using C11-BODIPY581/591 by FACS analysis relative to control. The format is functional. More on the design: scale not given: the % may be the effect or the level left. The method in brief:
(§1)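 FRDA lymphocytes at 5 × 10⁵ cells/mL received compound (5 or 10 μM final) for 16 h at 37 °C. Cells were loaded with 1 μM C11-BODIPY581/591 in phenol red-free RPMI for 30 min in the dark, then stressed with 5 mM DEM for 2 h. After washing, green (oxidized) fluorescence was read by FACS, 10 000 events. Scavenging % = [(100 − % mean)/(100 − % mean of untreated control)] × 100. Duplicates, three independent experiments.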

For assay [2], the system named is CCRF-CEM. The assay is described as follows: Antioxidant activity in human CEM cells assessed as inhibition of glutathione depletion-induced ROS production at 5 uM after 16 hrs using DCFH-DA staining by flow cytometry analysis. In kind it is functional, cell-based. The method in brief:
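CEM leukemia lymphocytes (5 × 10⁵ cells in 1 mL) were given compound for 16 h at 37 °C in 5% CO2. They were then exposed to 5 mM diethyl maleate for 40 min to deplete GSH. After a PBS wash they were stained with 10 μM DCFH-DA in PBS with 20 mM glucose for 20 min at 37 °C in the dark. DCF fluorescence was read by flow cytometry (488 nm excitation, FL1-H), 10 000 events. Mean ± SEM of two experiments, each in duplicate.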

Assay [3] concerns GM15850. The assay is described as follows: Cytoprotective activity in human GM15850 cells assessed as glutathione depletion-induced reduction of cell viability at 5 uM after 17 hrs by trypan blue exclusion assay relative to control. In kind it is functional. The method in brief: (§2)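 FRDA lymphocytes were grown in RPMI 1640 with 15% fetal calf serum and 2 mM glutamine. Cells seeded at 5 × 10⁵ cells/mL were preincubated with compound for 17 h at 37 °C, then given 5 mM DEM for a further 6 h. Viability was scored by 0.4% trypan blue exclusion on a hemacytometer, counting at least 500 cells per group. Values are % of the untreated control (100%). Mean ± SEM, n = 3.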

The nature of assay [4]: Antioxidant activity in human GM15850 cells assessed as inhibition of glutathione depletion-induced lipid peroxidation at 10 uM after 16 hrs using C11-BODIPY581/591 by FACS analysis relative to control. In kind it is functional. More on the design: scale not given: the % may be the effect or the level left. The method in brief: as §1
Assay [5] concerns GM15850. Briefly: Antioxidant activity in human GM15850 cells assessed as inhibition of glutathione depletion-induced ROS production at 5 uM after 16 hrs using DCFH-DA staining by flow cytometry analysis. The format is functional, cell-based. The method in brief:
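FRDA lymphocytes (5 × 10⁵ cells in 1 mL) were pretreated with compound for 16 h at 37 °C in 5% CO2. GSH was then depleted with 5 mM diethyl maleate for 80 min. Cells were washed and loaded with 10 μM DCFH-DA in PBS with 20 mM glucose for 20 min at 37 °C in the dark. DCF was measured by flow cytometry (488 nm, FL1-H), 10 000 events. Two experiments in duplicate, mean ± SEM.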

Assay [6] relates to GM15850. The assay is described as follows: Protection against DEM-induced loss of mitochondrial membrane potential in human GM15850 cells at 5 uM after 16 hrs using TMRM/JC-1 staining by flow cytometry analysis relative to control. The format is functional. The method in brief: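 FRDA lymphocytes were pretreated with compound for 16 h, then given 5 mM DEM for 140 min. Cells were washed twice with PBS and stained with 250 nM TMRM in PBS-glucose for 15 min at 37 °C in the dark. Flow cytometry read the FL2-H channel (488 nm excitation), 10 000 events, with FCCP as the depolarized control. Result is the % of cells with intact Δψm (top right quadrant). Mean ± SEM of three experiments in duplicate.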

Assay [7] concerns GM15850. The assay is described as follows: Cytoprotective activity in human GM15850 cells assessed as glutathione depletion-induced reduction of cell viability at 0.125 uM after 17 hrs by trypan blue exclusion assay relative to control. The format is functional. The method in brief:
as §2

In assay [8] the test system is GM15850. The assay is described as follows: Cytoprotective activity in human GM15850 cells assessed as glutathione depletion-induced reduction of cell viability at 0.25 uM after 17 hrs by trypan blue exclusion assay relative to control. The format is functional. The method in brief: as §2
Assay [9] deals with GM15850. The assay is described as follows: Cytoprotective activity in human GM15850 cells assessed as glutathione depletion-induced reduction of cell viability at 2.5 uM after 17 hrs by trypan blue exclusion assay relative to control. In kind it is functional. The method in brief: as §2

Activity calls are given as the source filed them. The rule behind the calls is not given here.

`CCCCCCCCCCCCCC1=C(O)C(=O)C=C(NCCCC(=O)OC(C)(C)C)C1=O`: the Activity in assay [1] was determined as 26%; in assay [3], 50%; in assay [4] it was 37%; in [6] it was 40%. Moreover, the result in assay [2] and in assay [5] was Active.
Regarding `CCCCCCCCCCCCCC1=C(OC)C(=O)C=C(NCCCC(=O)OC(C)(C)C)C1=O`, the Activity was 72% in [1]; 48% in assay [7]; 93% in assay [3]; 86% in assay [4]; 58% in [8]; 84% in [9]. The compound further showed an Activity in [6] of 85%. For the same compound, the result in assay [2] and in [5] was Active.
For `CCCCCCCCCCCCCC1=C(OC)C(=O)C=C(NCCCC(=O)O)C1=O`, the Activity in [1] was determined as 41%; in assay [3], 74%; in assay [4], 51%; in [6], 60%. Further, the result in [2] and in assay [5] was Active.
On to `CCCCCCCCCCCCCC1=C(O)C(=O)C=C(NCCCC(=O)O)C1=O`, for which the Activity in assay [1] is listed as 8%; in [3] it was 36%; in assay [4], 24%; in assay [6], 27%. For the same compound, the result in assay [2] and in [5] was Active.
